Experimental data pooled from the literature.
Each line is one published result; the experiments were not run side by side.
Target: Mitogen-activated protein kinase kinase kinase 2 (MAP3K2, Homo sapiens, UniProt Q9Y2U5)
Residues used in one study (Q9Y2U5 1-619): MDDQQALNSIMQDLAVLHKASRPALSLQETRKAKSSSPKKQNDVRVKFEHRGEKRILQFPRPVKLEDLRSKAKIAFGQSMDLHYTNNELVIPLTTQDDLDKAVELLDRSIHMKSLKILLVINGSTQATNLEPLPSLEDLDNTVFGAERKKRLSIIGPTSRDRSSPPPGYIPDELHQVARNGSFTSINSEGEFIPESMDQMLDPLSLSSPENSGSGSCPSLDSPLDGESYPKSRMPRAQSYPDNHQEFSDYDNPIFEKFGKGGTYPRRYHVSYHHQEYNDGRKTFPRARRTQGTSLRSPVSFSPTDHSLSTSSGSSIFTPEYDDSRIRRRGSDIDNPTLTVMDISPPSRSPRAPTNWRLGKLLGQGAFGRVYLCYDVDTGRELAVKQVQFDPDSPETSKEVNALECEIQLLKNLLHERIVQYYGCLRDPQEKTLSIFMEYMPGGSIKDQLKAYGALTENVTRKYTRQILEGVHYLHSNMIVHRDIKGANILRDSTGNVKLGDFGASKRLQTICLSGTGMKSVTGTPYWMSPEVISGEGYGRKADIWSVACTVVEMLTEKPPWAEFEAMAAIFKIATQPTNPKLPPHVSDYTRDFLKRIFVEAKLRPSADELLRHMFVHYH

Cc1cc(O)c(-c2ccc([C@@H](C)CN(C)C)cc2)c2c1[nH]c(=O)c1sccc12
inhibition (enzyme activity, inhibitor; 0.1 µM): -1.76%

COc1ccc2[nH]c3c4[nH]c5ccc(OC)cc5c4c4c(c3c2c1)C(=O)NC4=O
remaining binding (binding, competition with immobilised ligand; 1 µM): 85%

CCCCC(=O)Nc1ccc(-c2ccc3ncn(CCC)c(=O)c3c2)cn1
remaining binding (binding, competition with immobilised ligand; 0.5 µM): 100%

CN1CCN(C(=O)c2ccc(NC(=O)Nc3ccc(N(C)c4ccnc(Nc5ccc(CS(C)(=O)=O)cc5)n4)cc3)cc2)CC1
remaining binding (binding, competition with immobilised ligand; 1 µM): 38%

C=CC(=O)N1CCC([C@@H]2CCNc3c(C(N)=O)c(-c4ccc(Oc5ccccc5)cc4)nn32)CC1
inhibition (enzyme activity, inhibitor; 1 µM): 39%

COc1ccc2oc(-c3ccc4nc(N)oc4c3)c/c(=N\c3ccccc3NC(=O)CCN)c2c1
remaining binding (binding; 1 µM): 101%

CC(C)S(=O)(=O)c1ccc2nccc(Nc3ccc4sc(C5CCCC5)nc4c3)c2c1
activity vs control (enzyme activity, inhibitor; 1 µM): 103%

C1=C/COCc2cc(ccc2OCCN2CCCC2)Nc2nccc(n2)-c2cccc(c2)COC/1
remaining binding (binding; 0.1 µM): 38%

C#Cc1cc(-c2cc(Nc3nc(N[C@@H](C)c4ccc(F)cn4)ncc3Cl)n[nH]2)ccc1C=O
inhibition (enzyme activity, inhibitor; 0.2 µM): 55.2%

CO[C@@H]1[C@H](N(C)C(=O)c2ccccc2)C[C@H]2O[C@]1(C)n1c3ccccc3c3c4c(c5c6ccccc6n2c5c31)C(=O)NC4
inhibition (enzyme activity, inhibitor; 1 µM): 94%
